Measured values pooled from the literature.
Each line is one published result; the experiments were not run side by side.
Target: MAP kinase-interacting serine/threonine-protein kinase 2 (MKNK2, Homo sapiens, UniProt Q9HBH9)

| Compound | observed | method | tested at | remaining binding [%] |
| --- | --- | --- | --- | --- |
| N#Cc1ccccc1CSc1nnc2c(n1)[nH]c1ccccc12 | binding | competition with immobilised ligand | 10 µM | 95 |
| CO[C@@H](C)c1c(Nc2ccc([C@H](N(C)C(=O)C3CCS(=O)(=O)CC3)C(F)(F)F)cc2)cnc2cc(Cl)nn12 | cell-free assay | competition with immobilised ligand | 1 µM | 100 |
| COc1cc(C(=O)N2CCC(N3CCN(C)CC3)CC2)ccc1Nc1ncc2c(n1)N(C)c1ccccc1C(=O)N2C | binding | competition with immobilised ligand | 10 µM | 1.2 |
| CNC(=O)c1ccc(Nc2ncc(C(F)(F)F)c(NCc3nccnc3N(C)S(C)(=O)=O)n2)cc1 | cell-free assay | competition with immobilised ligand | 0.1 µM | 100 |
| COc1cnc(Nc2cccc(S(N)(=O)=O)c2)nc1N1CCN(c2ccccc2)C(=O)C1 | binding | competition with immobilised ligand | 1 µM | 59 |
| Nc1ncc2c(n1)-c1c([nH]c3ccc(C#CC4CC4)cc13)CCCC2 | binding | competition with immobilised ligand | 1 µM | 77 |
| C[C@H]1CCN(c2nccc(-c3cnn4ncccc34)n2)C1 | binding | – | 1 µM | 2.3 |
| O=C(O)c1cc(-c2ccc(C3CCNCC3)cc2)c2ccc(-c3ccc(C(F)(F)F)cc3)cc2c1 | cell-free assay | competition with immobilised ligand | 1 µM | 100 |
| O=C(NCCCN1CCOCC1)c1ccc(Nc2ncc(Cl)c(-c3ccc(Cl)s3)n2)cc1 | binding | competition with immobilised ligand | 1 µM | 55 |
| Cc1cnn2ncc(-c3ccnc(N(C)C)n3)c2c1 | binding | – | 1 µM | 49 |
| CCCOc1ccc([C@H]2[C@H](C(=O)O)[C@@H](c3ccc4c(c3)OCO4)CN2CC(=O)Nc2c(CC)cccc2CC)cc1 | cell-free assay | competition with immobilised ligand | 1 µM | 74 |
| F[C@@H]1CCN(c2nccc(-c3cnn4ncccc34)n2)C1 | binding | – | 1 µM | 68 |
| FC(F)(F)Oc1cccc(-c2cnc3ccc(-c4ccncc4)nn23)c1 | cell-free assay | competition with immobilised ligand | 5 µM | 21 |
| CN(C)c1nccc(-c2cnn3ncccc23)n1 | binding | – | 1 µM | 28 |
| CNCc1ccccc1-c1csc([C@H](C)Nc2nc(C)nc3cc(OC)c(OC)cc23)c1 | cell-free assay | competition with immobilised ligand | 1 µM | 71 |
| O=C(c1ccc(Nc2ncc(Cl)c(-c3ccc(Cl)s3)n2)cc1)N1CCC(N2CCCC2)CC1 | binding | competition with immobilised ligand | 1 µM | 4.2 |
| CN(CCCC(F)(F)F)c1nccc(-c2cnn3ncccc23)n1 | binding | – | 1 µM | 35 |
